Data reported in ChEMBL document CHEMBL1157945, “Bioactive secolignans from Peperomia dindygulensis” (J Nat Prod, 2006).

Key:
HepG2 = experiment: Cytotoxicity against human HepG2 cells; assay type: functional, cell-based
Procedure, shortened: (§1)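 Growth inhibition in WI-38 fibroblasts (Eagle's MEM), VA-13 (RITC 80-7) and HepG2 (D-MEM) lines, each medium with 10% FBS and 80 µg/mL kanamycin.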

[1] = Reversal of multidrug resistance in human AD10 cells assessed as increase in calcein accumulation at 0.25 ug/ml relative to control; assay type: functional
Procedure, shortened: (§2)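 Multidrug-resistant ovarian A2780 subline AD10, kept in RPMI-1640 with 10% FBS and 80 µg/mL kanamycin. Intracellular accumulation of the fluorescent efflux probe calcein AM measured with test compounds at 0.25, 2.5 and 25 µg/mL; verapamil as reference. Values given relative to untreated control or to verapamil; means of triplicates.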

[2] = Reversal of multidrug resistance in human AD10 cells assessed as increase in calcein accumulation at 2.5 ug/ml relative to control; assay type: functional; procedure, shortened: as §2
[3] = Reversal of multidrug resistance in human AD10 cells assessed as increase in calcein accumulation at 25 ug/ml relative to control; assay type: functional; procedure, shortened: as §2
[4] = Reversal of multidrug resistance in human AD10 cells assessed as increase in calcein accumulation at 0.25 ug/ml relative to verapamil; assay type: functional; procedure, shortened: as §2
[5] = Reversal of multidrug resistance in human AD10 cells assessed as increase in calcein accumulation at 2.5 ug/ml relative to verapamil; assay type: functional; procedure, shortened: as §2
[6] = Reversal of multidrug resistance in human AD10 cells assessed as increase in calcein accumulation at 25 ug/ml relative to verapamil; assay type: functional; procedure, shortened: as §2
A549 [7] = experiment: Antiinflammatory activity in human A549 cells assessed as inhibition of TNF-alpha-induced ICAM1 induction incubated for 1 hr prior to TNFalpha challenge measured after 6 hrs; assay type: functional, cell-based
Procedure, shortened: (§3)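 A549 cells grown in RPMI 1640 with 10% FBS and penicillin-streptomycin. Pretreated with serially varied compound concentrations for 1 h, then stimulated with IL-1α or TNF-α for 6 h. Cell-surface ICAM-1 detected with mouse anti-human ICAM-1 antibody plus peroxidase-conjugated goat anti-mouse IgG, read as absorbance. Expression as % of control = (sample+cytokine − no cytokine)/(cytokine − no cytokine) ×100; IC50 derived from this.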

A549 [8] = experiment: Antiinflammatory activity in human A549 cells assessed as inhibition of IL1alpha -induced ICAM1 induction incubated for 1 hr prior to IL1alpha challenge measured after 6 hrs; assay type: functional, cell-based; procedure, shortened: as §3
A549 [9] = experiment: Cytotoxicity against human A549 cells after 24 hrs by MTT assay; assay type: functional, cell-based; details: A549, 24 h
Procedure, shortened: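 A549 cells in RPMI 1640 with 10% FBS were exposed to serial dilutions of compound for 24 h. Viability read by MTT absorbance: % = (experimental − background)/(control − background) ×100. IC50 taken from viability data.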

[10] = Cytotoxicity against human WI38 cells; assay type: cell-based; details: WI-38; procedure, shortened: as §1
WI-38 VA13 = experiment: Cytotoxicity against human VA13 cells; assay type: functional, cell-based; procedure, shortened: as §1

| IC50 (A549 [7]) | IC50 (A549 [8]) | Structure (SMILES) | IC50 (HepG2) | Activity [1] | Activity [2] | Activity [3] | Activity [4] | Activity [5] | Activity [6] | IC50 (A549 [9]) | IC50 [10] | IC50 (WI-38 VA13) |
| --- | --- | --- | --- | --- | --- | --- | --- | --- | --- | --- | --- | --- |
| 3.16 µM | 4.23 µM | C=C1C(=O)OC[C@H]1C(c1cc(OC)c(O)c(OC)c1)c1cc(OC)c2c(c1)OCO2 (some centres not stated) | 22.3 µM | 104% | 98% | 125% | 98% | 85% | 83% | 84.7 µM | 20.9 µM | 13.5 µM |
| – | – | COc1cc(C(c2cc(OC)c3c(c2)OCO3)[C@@H]2CO[C@@H](O)[C@@H]2C)cc2c1OCO2 | 140 µM | 99% | 104% | 107% | 93% | 90% | 71% | – | 142 µM | 138 µM |
| – | – | COc1cc(C(c2cc(OC)c3c(c2)OCO3)[C@@H]2COC(=O)[C@H]2C)cc(OC)c1O (some centres not stated) | 159 µM | 99% | 104% | 107% | 93% | 90% | 71% | – | 174 µM | 112 µM |
| – | – | COc1cc(C(c2cc(OC)c3c(c2)OCO3)[C@@H]2COC(=O)[C@@H]2CO)cc(OC)c1OC (some centres not stated) | > 224 µM | 105% | 109% | 125% | 98% | 94% | 83% | – | > 224 µM | > 224 µM |
| 59.9 µM | 119 µM | COc1cc(C(c2cc(OC)c(OC)c(OC)c2)[C@@H]2COC(=O)[C@H]2C)cc(O)c1OC (some centres not stated) | > 231 µM | 101% | 104% | 105% | 95% | 90% | 70% | > 316 µM | > 231 µM | > 231 µM |
| 29 µM | 44.3 µM | COc1cc(C(c2cc(OC)c(OC)c(OC)c2)[C@@H]2COC(=O)[C@H]2C)cc(OC)c1O (some centres not stated) | 163 µM | 96% | 95% | 103% | 90% | 82% | 68% | > 316 µM | 184 µM | 151 µM |
| – | – | COc1cc(C(c2cc(OC)c3c(c2)OCO3)[C@@H]2COC(=O)[C@@H]2CO)cc2c1OCO2 | 97.8 µM | 98% | 95% | 105% | 92% | 82% | 70% | > 316 µM | 12.8 µM | 113 µM |
| – | – | COc1ccc(CCN(C)CCCC(C#N)(c2ccc(OC)c(OC)c2)C(C)C)cc1OC (configuration not stated) | – | 106% | 116% | 150% | – | – | – | – | – | – |
| – | – | COc1cc(C(c2cc(OC)c3c(c2)OCO3)[C@@H]2COC(=O)[C@@H]2COC(C)=O)cc(OC)c1O (single isomer, unassigned; (-)) | 75.9 µM | 108% | 104% | 104% | 101% | 89% | 69% | – | 14.8 µM | 15.2 µM |
| – | – | COc1cccc2c1C(=O)c1c(O)c3c(c(O)c1C2=O)C[C@@](O)(C(=O)CO)C[C@@H]3O[C@H]1C[C@H](N)[C@H](O)[C@H](C)O1 (stereo in doubt) [DOXORUBICIN] | 2.21 µM | – | – | – | – | – | – | – | 1.21 µM | 0.699 µM |
| – | – | CC(=O)O[C@H]1C(=O)[C@@]2(C)[C@H]([C@H](OC(=O)c3ccccc3)[C@]3(O)C[C@H](OC(=O)[C@H](O)[C@@H](NC(=O)c4ccccc4)c4ccccc4)C(C)=C1C3(C)C)[C@]1(OC(C)=O)CO[C@@H]1C[C@@H]2O [PACLITAXEL] | – | – | – | – | – | – | – | – | 0.0468 µM | 0.0059 µM |
| – | – | COc1cc(C(c2cc(OC)c3c(c2)OCO3)[C@@H]2COC(=O)[C@H]2C)cc2c1OCO2 [PEPEROMIN A] | > 239 µM | 85% | 91% | 120% | 90% | 82% | 83% | > 316 µM | > 239 µM | > 239 µM |
| – | – | COc1cc([C@@H](c2cc(OC)c3c(c2)OCO3)[C@@H]2COC(=O)[C@H]2C)cc(OC)c1OC [PEPEROMIN B] | 119 µM | 111% | 104% | 121% | 132% | 107% | 81% | > 316 µM | 9.06 µM | 13.9 µM |
| 125 µM | 246 µM | COc1cc(C(c2cc(OC)c(OC)c(OC)c2)[C@@H]2COC(=O)[C@H]2C)cc(OC)c1OC [PEPEROMIN C] | 189 µM | 109% | 115% | 138% | 130% | 118% | 92% | > 316 µM | 175 µM | 120 µM |
| – | – | C=C1C(=O)OC[C@H]1C(c1cc(OC)c2c(c1)OCO2)c1cc(OC)c2c(c1)OCO2 [PEPEROMIN E] | 12.1 µM | 102% | 102% | 132% | 96% | 88% | 88% | 78.9 µM | 1.21 µM | 1.93 µM |
